Source: ChEMBL document CHEMBL1129356, “Novel 3,7-diheterabicyclo[3.3.1]nonanes that possess predominant class III antiarrhythmic activity in 1-4 day post infarction dog models: X-ray diffraction analysis of 3-[4-(1H-imidazol-1-yl)benzoyl]-7-isopropyl-3,7-diazabicyclo[3.3.1]nona ne dihydroperchlorate” (1996)
Activity calls are given as the source filed them.

Key:
Canis familiaris [1] = experiment: Tested for antiarrhythmic property by measuring ability to decrease Mean blood pressure (post drug) is compared to Lidocaine using doses(3 and 6 mg/kg); assay type: functional, Canis lupus familiaris
Procedure, shortened: (§1)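 Mongrel dogs (about 12–25 kg), 1–4 days after coronary occlusion infarction, under sodium pentobarbital (~30 mg/kg) with 12-lead ECG monitoring. Agents and lidocaine were given iv at 3 and 6 mg/kg. Programmed ventricular stimulation was applied at baseline, about 2–5 min after each dose, and at 30 min. SVT was defined as ≥250 beats/min lasting ≥30 s. Pre means drug-free; post means after dosing.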

Canis familiaris [2] = experiment: Tested for antiarrhythmic property by measuring ability to decrease Mean blood pressure (drug free) is compared to Lidocaine using doses(3 and 6 mg/kg).; assay type: functional, Canis lupus familiaris; procedure, shortened: as §1
Canis familiaris [3] = experiment: Tested for antiarrhythmic property by measuring ability to decrease heart rate(post drug) is compared to Lidocaine using doses(3 and 6 mg/kg).; assay type: functional, Canis lupus familiaris; procedure, shortened: as §1
Canis familiaris [4] = experiment: Tested for antiarrhythmic property by measuring ability to decrease heart rate(drug free) is compared to Lidocaine using doses (3 and 6 mg/kg).; assay type: functional, Canis lupus familiaris; procedure, shortened: as §1
Canis familiaris [5] = experiment: Antiarrhythmic property Nonsustained ventricular tachycardia is compared to lidocaine(2) using dose of (3 and 6 mg/kg); assay type: functional, Canis lupus familiaris, Heart; procedure, shortened: as §1
Canis familiaris [6] = experiment: Tested for antiarrhythmic property by measuring ability to decrease heart rate(post drug) is compared to Lidocaine using doses(3 and 6 mg/kg); No effect; assay type: functional, organism-based; design: dose 6 mg/kg; conditions: Canis lupus familiaris; procedure, shortened: as §1
Canis familiaris [7] = experiment: Antiarrhythmic property His-Purkinje conduction time(post drug) is compared to lidocaine(2) using doses(3 and 6 mg/kg); No effect; assay type: functional, organism-based; design: dose 6 mg/kg; conditions: Canis lupus familiaris; His-Purkinje system; procedure, shortened: as §1
Canis familiaris [8] = experiment: Antiarrhythmic property is compared to lidocaine(2) using doses(3 and 6 mg/kg). Time required for the ventricular myocardium to undergo depolarization and repolarization (drug free); No effect; assay type: functional, organism-based; design: dose 6 mg/kg; conditions: Canis lupus familiaris; procedure, shortened: as §1
Canis familiaris [9] = experiment: Antiarrhythmic property ventricular effective refractory period(post drug) is compared to lidocaine(2) using doses(3 and 6 mg/kg); assay type: functional, Canis lupus familiaris, Heart; procedure, shortened: as §1
Canis familiaris [10] = experiment: Tested for antiarrhythmic property by measuring ability to decrease heart rate(drug free) is compared to Lidocaine using doses (3 and 6 mg/kg); No effect; assay type: functional, organism-based; design: dose 6 mg/kg; conditions: Canis lupus familiaris; procedure, shortened: as §1
Canis familiaris [11] = experiment: Antiarrhythmic property is compared to lidocaine(2) using doses(3 and 6 mg/kg). Time required for the ventricular myocardium to undergo depolarization and repolarization ((post drug); No effect; assay type: functional, organism-based; design: dose 6 mg/kg; conditions: Canis lupus familiaris; procedure, shortened: as §1
Canis familiaris [12] = experiment: Tested for antiarrhythmic property by measuring ability to decrease Mean blood pressure(post drug) is compared to Lidocaine using doses(3 and 6 mg/kg); assay type: functional, Canis lupus familiaris; procedure, shortened: as §1
Canis familiaris [13] = experiment: Antiarrhythmic property His-Purkinje conduction time(drug free) is compared to lidocaine(2) using doses(3 and 6 mg/kg); No effect; assay type: functional, organism-based; design: dose 6 mg/kg; conditions: Canis lupus familiaris; His-Purkinje system; procedure, shortened: as §1
Canis familiaris [14] = experiment: (§2) Antiarrhythmic property ventricular effective refractory period(drug free) is compared to lidocaine(2) using doses(3 and 6 mg/kg); assay type: functional, Canis lupus familiaris, Heart; procedure, shortened: as §1
Canis familiaris [15] = experiment: Antiarrhythmic property A-V nodal conduction time(drug free) is compared to lidocaine(2) using doses(3 and 6 mg/kg); No effect; assay type: functional, organism-based; design: dose 6 mg/kg; conditions: Canis lupus familiaris; Heart; procedure, shortened: as §1
Canis familiaris [16] = experiment: Antiarrhythmic property A-V nodal conduction time(post drug) is compared to lidocaine(2) using doses(3 and 6 mg/kg); No effect; assay type: functional, organism-based; design: dose 6 mg/kg; conditions: Canis lupus familiaris; Heart; procedure, shortened: as §1
Canis familiaris [17] = experiment: Antiarrhythmic properties are compared to lidocaine(2) using doses(3 and 6 mg/kg) ventricular effective refractory period(post drug); No effect; assay type: functional, organism-based; design: dose 6 mg/kg; conditions: Canis lupus familiaris; Heart; procedure, shortened: as §1
Canis familiaris [18] = experiment: Antiarrhythmic properties are compared to lidocaine(2) using doses(3 and 6 mg/kg). Time required for the ventricular myocardium to undergo depolarization and repolarization ((post drug); No effect; assay type: functional, organism-based; design: dose 6 mg/kg; conditions: Canis lupus familiaris; procedure, shortened: as §1
Canis familiaris [19] = experiment: Antiarrhythmic properties are compared to lidocaine(2) using doses(3 and 6 mg/kg). Time required for the ventricular myocardium to undergo depolarization and repolarization (drug free); No effect; assay type: functional, organism-based; design: dose 6 mg/kg; conditions: Canis lupus familiaris; procedure, shortened: as §1
Canis familiaris [20] = experiment: Antiarrhythmic properties are compared to lidocaine(2) using doses(3 and 6 mg/kg).Tested for time required for the ventricular myocardium to undergo depolarization and repolarization (drug free); No effect; assay type: functional, organism-based; design: dose 6 mg/kg; conditions: Canis lupus familiaris; procedure, shortened: as §1
Canis familiaris [21] = experiment: Antiarrhythmic properties are compared to lidocaine(2) using doses(3 and 6 mg/kg). Tested for time required for the ventricular myocardium to undergo depolarization and repolarization ((post drug); No effect; assay type: functional, organism-based; design: dose 6 mg/kg; conditions: Canis lupus familiaris; procedure, shortened: as §1
Canis familiaris [22] = experiment: (§3) Antiarrhythmic properties are compared to lidocaine(2) using doses(3 and 6 mg/kg) measures His-Purkinje conduction time(drug free); No effect; assay type: functional, organism-based; design: dose 6 mg/kg; conditions: Canis lupus familiaris; His-Purkinje system; procedure, shortened: as §1
Canis familiaris [23] = experiment: Antiarrhythmic property A-V nodal conduction time(post drug) is compared to lidocaine(2) using dose (3 and 6 mg/kg); No effect; assay type: functional, organism-based; design: dose 6 mg/kg; conditions: Canis lupus familiaris; Heart; procedure, shortened: as §1
Canis familiaris [24] = experiment: Antiarrhythmic properties are compared to lidocaine(2) using doses(3 and 6 mg/kg) measures His-Purkinje conduction time(post drug); No effect; assay type: functional, organism-based; design: dose 6 mg/kg; conditions: Canis lupus familiaris; His-Purkinje system; procedure, shortened: as §1
Canis familiaris [25] = experiment: Antiarrhythmic properties are compared to lidocaine(2) using doses(3 and 6 mg/kg) ventricular effective refractory period(drug free); No effect; assay type: functional, organism-based; design: dose 6 mg/kg; conditions: Canis lupus familiaris; Heart; procedure, shortened: as §1
Canis familiaris [26] = experiment: as §3; assay type: functional, organism-based; design: dose 6 mg/kg; conditions: Canis lupus familiaris; His-Purkinje system; procedure, shortened: as §1; remark: listed apart in the source
Canis familiaris [27] = experiment: Antiarrhythmic property Heart rate (drug free) is compared to Lidocaine using doses (3 and 6 mg/kg).; assay type: functional, Canis lupus familiaris
Procedure, shortened: (§4)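 Mongrel dogs (~12–25 kg), 1–4 days after coronary occlusion leaving a surviving epicardial rim, anesthetized with sodium pentobarbital (~30 mg/kg). 12-lead ECG monitored throughout. Agent given iv at 3 and 6 mg/kg. Parameters recorded before (drug free) and after dosing. Programmed electrical stimulation tested SVT inducibility (≥250 beats/min, ≥30 s) at baseline, ~2–5 min after each dose, and at 30 min.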

Canis familiaris [28] = experiment: Antiarrhythmic property Mean blood pressure (drug free) is compared to Lidocaine using doses(3 and 6 mg/kg).; assay type: functional, Canis lupus familiaris; procedure, shortened: as §4
Canis familiaris [29] = experiment: Antiarrhythmic property is compared to lidocaine(2) using doses(3 and 6 mg/kg). Time required for the ventricular myocardium to undergo depolarization and repolarization (drug free); assay type: functional, Canis lupus familiaris; procedure, shortened: as §1
Canis familiaris [30] = experiment: as §2; assay type: functional, Canis lupus familiaris, Heart; procedure, shortened: as §4; remark: listed apart in the source
Canis familiaris [31] = experiment: Antiarrhythmic property His-Purkinje conduction time(post drug) is compared to lidocaine(2) using doses(3 and 6 mg/kg); assay type: functional, Canis lupus familiaris, His-Purkinje system; procedure, shortened: as §1
Canis familiaris [32] = experiment: Antiarrhythmic property A-V nodal conduction time(post drug) is compared to lidocaine(2) using doses(3 and 6 mg/kg); assay type: functional, Canis lupus familiaris, Heart; procedure, shortened: as §1
Canis familiaris [33] = experiment: Antiarrhythmic property Heart rate (post drug) is compared to Lidocaine using doses(3 and 6 mg/kg). system.; assay type: functional, Canis lupus familiaris; procedure, shortened: as §4
Canis familiaris [34] = experiment: Antiarrhythmic property A-V nodal conduction time(drug free) is compared to lidocaine(2) using doses(3 and 6 mg/kg); assay type: functional, Canis lupus familiaris, Heart; procedure, shortened: as §1
Canis familiaris [35] = experiment: Antiarrhythmic property Mean blood pressure(post drug) is compared to Lidocaine using doses(3 and 6 mg/kg); assay type: functional, Canis lupus familiaris; procedure, shortened: as §4
Canis familiaris [36] = experiment: Antiarrhythmic property His-Purkinje conduction time(drug free) is compared to lidocaine(2) using doses(3 and 6 mg/kg); assay type: functional, Canis lupus familiaris, His-Purkinje system; procedure, shortened: as §1
Canis familiaris [37] = experiment: Antiarrhythmic property is compared to lidocaine(2) using doses(3 and 6 mg/kg). Time required for the ventricular myocardium to undergo depolarization and repolarization ((post drug); assay type: functional, Canis lupus familiaris; procedure, shortened: as §1

CC(C)N1CC2CC(CN(C(=O)c3ccc(NS(C)(=O)=O)cc3)C2)C1.Cl
MBP (Canis familiaris [1]): 95 mmHg | MBP (Canis familiaris [2]): 95 mmHg | HR (Canis familiaris [3]): 150 beats min-1 | HR (Canis familiaris [4]): 150 beats min-1 | NSVT (Canis familiaris [5]): 6 mg/kg

CCN(CC)CC(=O)Nc1c(C)cccc1C [LIDOCAINE]
HR (Canis familiaris [6]): inactive | HV interval (Canis familiaris [7]): inactive | QT interval (Canis familiaris [8]): inactive | VERP (Canis familiaris [9]): 167 ms | MBP (Canis familiaris [2]): 105 mmHg | HR (Canis familiaris [10]): inactive | QT interval (Canis familiaris [11]): inactive | MBP (Canis familiaris [12]): 84 mmHg | HV interval (Canis familiaris [13]): inactive | VERP (Canis familiaris [14]): 142 ms | AH interval (Canis familiaris [15]): inactive | AH interval (Canis familiaris [16]): inactive

CC(C)N1CC2CC(CN(C(=O)c3ccc(NS(C)(=O)=O)cc3)C2)C1
VERP (Canis familiaris [17]): inactive | OT (Canis familiaris [18]): inactive | OT (Canis familiaris [19]): inactive | OT interval (Canis familiaris [20]): inactive | OT interval (Canis familiaris [21]): inactive | HV interval (Canis familiaris [22]): inactive | AH interval (Canis familiaris [23]): inactive | HV interval (Canis familiaris [24]): inactive | AH interval (Canis familiaris [15]): inactive | NE (Canis familiaris [15]): inactive | HV interval (Canis familiaris [25]): inactive | VERP (Canis familiaris [25]): inactive | HV interval (Canis familiaris [26]): inactive

CC(C)N1CC2CN(C(C)C)CC(C1)C21SCCS1
HR (Canis familiaris [27]): 154 beats min-1 | MBP (Canis familiaris [28]): 61 mmHg | QT (Canis familiaris [29]): 236 ms | VERP (Canis familiaris [30]): 140 ms | HV interval (Canis familiaris [31]): 40 ms | AH interval (Canis familiaris [32]): 75 ms | HR (Canis familiaris [33]): 105 beats min-1 | AH interval (Canis familiaris [34]): 56 ms | MBP (Canis familiaris [35]): 76 mmHg | VERP (Canis familiaris [5]): 180 ms | HV interval (Canis familiaris [36]): 30 ms | QT (Canis familiaris [37]): 270 ms
